Reference: article PMC8774845 (Plant Physiology, 2021)
Where “and” joins values, the source holds several entries; their conditions need not be identical. Equal entries are not always repeated. Entries after “also recorded” stand apart in the source; their conditions may differ. Where two headings read alike, the source gives them in different places.

What was measured:
PpADT-G [1] = test: Inhibition of ADT activity by Phe, recombinant enzyme; assay type: biochemical, Pinus pinaster
Procedure, shortened: (§1)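 The Pinus pinaster ADT was used either as wild-type or as chimeras made by fusion PCR. It was His-tagged without the transit peptide, expressed in E. coli BL21 DE3 RIL and Ni-purified. About 1 µg of protein in 50 mM Tris pH 8.0 was preincubated 5 min with a range of Phe concentrations. Reaction started with 0.1 mM Agn at 30°C and was stopped with methanol. Phe product was quantified by UPLC/MS, with linearity checked over ≥5 min. At least duplicate; IC50 from kinetic fitting.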

PpADT-C [2] = test: as above; assay type: biochemical, Pinus pinaster; conditions: read-out: ADT IC50 (μM of Phe), 0.1 mM of Agn
Procedure, shortened: as §1

PpADT-Gmut^1 [3] = test: Inhibition of ADT activity by Phe, chimeric enzyme; assay type: biochemical, Pinus pinaster; conditions: read-out: ADT IC50 (μM of Phe), 0.1 mM of Agn
Procedure, shortened: as §1

PpADT-Cmut^1 [4] = test: Inhibition of ADT activity by Phe, chimeric enzyme; assay type: biochemical, Pinus pinaster; conditions: read-out: ADT IC50 (μM of Phe), 0.1 mM of Agn
Procedure, shortened: as §1

PpADT-G [5] = test: Inhibition of PDT activity by Phe, recombinant enzyme; assay type: biochemical, Pinus pinaster
Procedure, shortened: (§2)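 PDT reaction: about 5 µg of His-tagged, Ni-purified Pinus pinaster ADT (wild-type or fusion-PCR chimera) in 50 mM Tris pH 8.0 was preincubated 5 min with Phe. The reaction started with 1 mM Ppa at 30°C; Ppa content was first verified by HCl conversion. It was stopped with 2 M NaOH and left ≥10 min at room temperature. Phenylpyruvate was read at 321 nm against a calibration curve. At least duplicate; IC50, Ki and inhibition type came from kinetic fitting.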

PpADT-C [6] = test: as above; assay type: biochemical, Pinus pinaster
Procedure, shortened: as §2

PpADT-Gmut^1 [7] = test: Inhibition of PDT activity by Phe, chimeric enzyme; assay type: biochemical, Pinus pinaster
Procedure, shortened: as §2

PpADT-Cmut^1 [8] = test: Inhibition of PDT activity by Phe, chimeric enzyme; assay type: biochemical, Pinus pinaster
Procedure, shortened: as §2

PpADT-Gmut^6 = test: Inhibition of PDT activity by Phe, mutant enzyme; assay type: biochemical, Pinus pinaster; conditions: read-out: IC50 (μM) for Phe; PDT reaction, 1 mM of substrate (Ppa); Thr303→Ala, Leu304→Gln
Procedure, shortened: (§3)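 Ni-purified His-tagged mutants, expressed in E. coli BL21 DE3 RIL, were assayed for PDT activity. About 5 µg protein in 50 mM Tris pH 8.0 was preincubated 5 min at 30°C with varying Phe. Reactions were started with 1 mM prephenate, stopped with 2 M NaOH and read at 321 nm against a phenylpyruvate calibration. Runs were in triplicate, linear ≥5 min, with IC50 obtained by kinetic fitting.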

PpADT-Gmut^62 = test: Inhibition of PDT activity by Phe, mutant enzyme; assay type: biochemical, Pinus pinaster; conditions: read-out: IC50 (μM) for Phe; PDT reaction, 1 mM of substrate (Ppa); Thr303→Ala, Leu304→His
Procedure, shortened: as §3

PpADT-Gmut^8 [9] = test: Inhibition of PDT activity by Phe, mutant enzyme; assay type: biochemical, Pinus pinaster; conditions: read-out: IC50 (μM) for Phe; PDT reaction, 1 mM of substrate (Ppa); Pro308→Thr, Gly309→Ser
Procedure, shortened: as §3

PpADT-Gmut^9 = test: Inhibition of PDT activity by Phe, mutant enzyme; assay type: biochemical, Pinus pinaster; conditions: read-out: IC50 (μM) for Phe; PDT reaction, 1 mM of substrate (Ppa); Ala314→Val, Ala316→Ser, Val317→Ala
Procedure, shortened: as §3

PpADT-Gmut^11 = test: Inhibition of PDT activity by Phe, mutant enzyme; assay type: biochemical, Pinus pinaster; conditions: read-out: IC50 (μM) for Phe; PDT reaction, 1 mM of substrate (Ppa); Ala314→Val
Procedure, shortened: (§4)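 PpADT-G point mutants were made by site-directed mutagenesis, expressed His-tagged in E. coli BL21 DE3 RIL and Ni-purified. About 5 µg of protein in 50 mM Tris pH 8.0 was preincubated 5 min with varying Phe. The PDT reaction started with 1 mM Ppa at 30°C and was stopped with 2 M NaOH. Phenylpyruvate was read by absorbance at 321 nm against a phenylpyruvate calibration. Triplicate; IC50 was fitted.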

PpADT-Gmut^12 = test: Inhibition of PDT activity by Phe, mutant enzyme; assay type: biochemical, Pinus pinaster; conditions: read-out: IC50 (μM) for Phe; PDT reaction, 1 mM of substrate (Ppa); Ala316→Ser
Procedure, shortened: as §4

PpADT-Gmut^13 = test: Inhibition of PDT activity by Phe, mutant enzyme; assay type: biochemical, Pinus pinaster; conditions: read-out: IC50 (μM) for Phe; PDT reaction, 1 mM of substrate (Ppa); Val317→Ala
Procedure, shortened: as §4

PpADT-Gmut^16 = test: Inhibition of PDT activity by Phe, mutant enzyme; assay type: biochemical, Pinus pinaster; conditions: read-out: IC50 (μM) for Phe; PDT reaction, 1 mM of substrate (Ppa); Ala316→Ser, Val317→Ala
Procedure, shortened: as §3

PpADT-Gmut^10 = test: Inhibition of PDT activity by Phe, mutant enzyme; assay type: biochemical, Pinus pinaster; conditions: read-out: IC50 (μM) for Phe; PDT reaction, 1 mM of substrate (Ppa); Leu320→Phe, Asn324→Ser
Procedure, shortened: as §3

PpADT-Gmut^102 = test: Inhibition of PDT activity by Phe, mutant enzyme; assay type: biochemical, Pinus pinaster; conditions: read-out: IC50 (μM) for Phe; PDT reaction, 1 mM of substrate (Ppa); Leu320→Phe
Procedure, shortened: as §4

PpADT-Gmut^103 = test: Inhibition of PDT activity by Phe, mutant enzyme; assay type: biochemical, Pinus pinaster; conditions: read-out: IC50 (μM) for Phe; PDT reaction, 1 mM of substrate (Ppa); Asn324→Ser
Procedure, shortened: as §4

PpADT-Gmut^8 [10] = test: Effect of 100 μM Phe over ADT activity, mutant enzyme; assay type: biochemical, Pinus pinaster; conditions: Phe at 100 µM
Procedure, shortened: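 His-tagged recombinant mutant enzyme without its transit peptide, expressed in E. coli BL21 DE3 RIL and Ni-purified. About 1 µg protein in 50 mM Tris pH 8.0 was preincubated 5 min at 30°C with 100 µM Phe. Arogenate was added to start the reaction, and methanol stopped it. Phe formed was quantified by UPLC/MS against a pure-Phe calibration. Activity is relative to the no-Phe control; error bars sd.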

AtADT1 = AtADT1 (Arabidopsis thaliana, UniProt Q9SA96); test: Effect of 100 μM Phe over ADT activity, recombinant type-I ADT; assay type: biochemical, A. thaliana; conditions: 100 µM of Phe, 100 µM of substrate (Agn), compared to control (absence of Phe)
Chain of AtADT1 (Q9SA96 49-392): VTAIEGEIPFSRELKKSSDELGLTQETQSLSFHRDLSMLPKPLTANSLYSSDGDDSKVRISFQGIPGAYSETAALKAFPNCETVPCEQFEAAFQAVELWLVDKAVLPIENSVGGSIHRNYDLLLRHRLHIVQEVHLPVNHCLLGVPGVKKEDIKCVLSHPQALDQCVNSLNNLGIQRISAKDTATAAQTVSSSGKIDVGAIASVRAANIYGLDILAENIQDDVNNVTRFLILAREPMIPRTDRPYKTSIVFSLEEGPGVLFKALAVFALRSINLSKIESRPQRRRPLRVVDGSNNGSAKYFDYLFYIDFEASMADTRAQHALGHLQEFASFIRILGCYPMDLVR
Procedure, shortened: (§5)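 Type-I or type-II plant ADT ORFs were cloned from cDNA into pET30b without the putative plastid transit peptide and with a C-terminal His tag. Proteins were expressed in E. coli BL21 DE3 RIL (0.5 mM IPTG, 18–20 h at 12°C) and Ni-purified. About 1 µg was preincubated 5 min with 100 µM Phe in 50 mM Tris pH 8.0. Reaction started with 100 µM Agn at 30°C and was stopped with methanol. Phe formed was quantified by UPLC/MS. Activity is relative to the no-Phe control (100%); triplicate.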

Potri11G4700 = test: as above; assay type: biochemical, Populus trichocarpa; conditions: 100 µM of Phe, 100 µM of substrate (Agn), compared to control (absence of Phe)
Procedure, shortened: as §5

Niben8991 = test: as above; assay type: biochemical, Nicotiana benthamiana; conditions: 100 µM of Phe, 100 µM of substrate (Agn), compared to control (absence of Phe)
Procedure, shortened: as §5

Cucsa52640 = test: as above; assay type: biochemical, Cucumis sativus; conditions: 100 µM of Phe, 100 µM of substrate (Agn), compared to control (absence of Phe)
Procedure, shortened: as §5

AtADT4 = AtADT4 (Arabidopsis thaliana, UniProt O22241); test: Effect of 100 μM Phe over ADT activity, recombinant type-II ADT; assay type: biochemical, A. thaliana; conditions: 100 µM of Phe, 100 µM of substrate (Agn)
Chain of AtADT4 (O22241 35-424): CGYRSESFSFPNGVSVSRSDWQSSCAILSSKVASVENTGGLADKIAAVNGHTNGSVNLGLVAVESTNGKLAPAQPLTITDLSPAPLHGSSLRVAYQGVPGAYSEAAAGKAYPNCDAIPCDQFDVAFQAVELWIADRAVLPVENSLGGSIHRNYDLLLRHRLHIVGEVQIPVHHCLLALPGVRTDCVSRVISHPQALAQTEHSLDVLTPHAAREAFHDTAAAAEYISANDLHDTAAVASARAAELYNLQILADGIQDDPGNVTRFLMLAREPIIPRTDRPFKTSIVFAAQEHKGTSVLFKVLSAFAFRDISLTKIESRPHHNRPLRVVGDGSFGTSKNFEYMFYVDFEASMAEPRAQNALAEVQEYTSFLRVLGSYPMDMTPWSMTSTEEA
Procedure, shortened: as §5

Potri4G188100 = test: as above; assay type: biochemical, P. trichocarpa; conditions: 100 µM of Phe, 100 µM of substrate (Agn)
Procedure, shortened: as §5

Orysa4G33390 = test: as above; assay type: biochemical, O. sativa; conditions: 100 µM of Phe, 100 µM of substrate (Agn)
Procedure, shortened: as §5

Zeama2G125923 = test: as above; assay type: biochemical, Zea mays; conditions: 100 µM of Phe, 100 µM of substrate (Agn)
Procedure, shortened: as §5

ADT activity = conditions: read-out: IC50 for ADT activity; crude plant extracts; ref Jung et al., 1986; cited from earlier work
plastidial CM [11] = conditions: read-out: Ki, inhibition of plastidial CM by Phe; ref Benesova and Bode, 1992; cited from earlier work
plastidial CM [12] = conditions: read-out: Ki, inhibition of plastidial CM by Phe; ref Kuroki and Conn, 1988; cited from earlier work
plastidial CM [13] = conditions: read-out: IC50, inhibition of plastidial CM by Phe; ref Westfall et al., 2014; cited from earlier work
plastidial CM [14] = conditions: read-out: IC50, inhibition of plastidial CM by Phe; ref Kroll et al., 2017; cited from earlier work
[15] = read-out: PDT IC50 (μM of Phe), 1 mM of Ppa

- ADT activity at 100 µM of Phe (PpADT-G [1]; 100 µM of Phe): mostly inactive
- IC50 (PpADT-G [1]; read-out: ADT IC50 (μM of Phe), ADT activity, 0.1 mM of Agn): 27.6 ± 1.5 µM
- IC50 (PpADT-C [2]): > 100 µM
- IC50 (PpADT-Gmut^1 [3]): > 100 µM
- IC50 (PpADT-Cmut^1 [4]): ~52.8 µM and 52.8 µM
- Proposed type of inhibition (PpADT-G [5]): Uncompetitive
- IC50 (PpADT-G [5]; [15]): 47.7 ± 3 µM
- Ki (PpADT-G [5]; read-out: PDT K i (μM of Phe)): 28.1 ± 1 µM
- Proposed type of inhibition (PpADT-C [6]): Cooperative
- IC50 (PpADT-C [6]; [15]): 320 µM
- Proposed type of inhibition (PpADT-Gmut^1 [7]): allosteric; also recorded: Cooperative
- IC50 (PpADT-Gmut^1 [7]; [15]): 390 ± 15.4 µM
- Proposed type of inhibition (PpADT-Cmut^1 [8]): Uncompetitive
- IC50 (PpADT-Cmut^1 [8]; [15]): ~36.1 µM and 36.1 µM
- Ki (PpADT-Cmut^1 [8]; read-out: PDT K i (μM of Phe)): 170 ± 16.3 µM
- IC50 (PpADT-Gmut^6): 333 ± 8 µM
- IC50 (PpADT-Gmut^62): 333.5 ± 3.1 µM
- IC50 (PpADT-Gmut^8 [9]): 445 µM
- IC50 (PpADT-Gmut^9): 17.5 ± 3.7 µM
- IC50 (PpADT-Gmut^11): 14.6 ± 2.3 µM
- IC50 (PpADT-Gmut^12): 26 ± 4.8 µM
- IC50 (PpADT-Gmut^13): 23.6 ± 1.4 µM
- IC50 (PpADT-Gmut^16): 17.2 ± 0.2 µM
- IC50 (PpADT-Gmut^10): 184 ± 24.7 µM
- IC50 (PpADT-Gmut^102): 135.4 ± 0.7 µM
- IC50 (PpADT-Gmut^103): 234 ± 4.9 µM
- decrease in ADT activity (AtADT1): > 90%
- effect on ADT activity (AtADT4): not substantially affected
Structure (SMILES): N[C@@H](Cc1ccccc1)C(=O)O [Phe, phenylalanine]
- Phe-mediated inhibition of ADT activity compared to the wild-type (PpADT-Gmut^8 [10]): more resistant to inhibition than the wild-type
- decrease in ADT activity (Potri11G4700): > 90%
- decrease in ADT activity (Niben8991): > 90%
- decrease in ADT activity (Cucsa52640): > 90%
- effect on ADT activity (Potri4G188100): not substantially affected
- effect on ADT activity (Orysa4G33390): not substantially affected
- effect on ADT activity (Zeama2G125923): not substantially affected
- IC50 (ADT activity): ~35 µM
- Ki (plastidial CM [11]): 1100 µM
- Ki (plastidial CM [12]): 550 µM
- IC50 (plastidial CM [13]): 50 µM
- IC50 (plastidial CM [14]): 82 µM
